Measurements: ChEMBL document CHEMBL3286388, “Discovery of potent anticancer agent HJC0416, an orally bioavailable small molecule inhibitor of signal transducer and activator of transcription 3 (STAT3)” (Eur J Med Chem, 2014)
pIC50: −log10 of the molar value. Activity calls are given as the source filed them. The rule behind the calls is not given here.

Assays:
MDA-MB-231 [1] = experiment: Antiproliferative activity against ER-negative and triple-negative human MDA-MB-231 cells assessed as inhibition of cell proliferation after 72 hrs by MTS assay; format: functional, cell-based; settings: MDA-MB-231, 72 h
Procedure, shortened: (§1)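 Cells seeded at 2 × 10^3 per well, exposed to DMSO or 0.01–100 µM (0.01, 0.1, 1, 5, 10, 100) for 72 h. MTS added, OD 550 nm read after 1 h at 37 °C. Quadruplicate wells for each concentration; IC50 reported.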

[2] = Antiproliferative activity against human PANC1 cells assessed as inhibition of cell proliferation after 72 hrs by MTS assay; format: functional, cell-based; settings: PANC-1, 72 h; procedure, shortened: as §1
ASPC1 = experiment: Antiproliferative activity against human AsPC1 cells assessed as inhibition of cell proliferation after 72 hrs by MTS assay; format: functional, cell-based; settings: ASPC1, 72 h; procedure, shortened: as §1
MCF7 = experiment: Antiproliferative activity against ER-positive human MCF7 cells assessed as inhibition of cell proliferation after 72 hrs by MTS assay; format: functional, cell-based; settings: MCF7, 72 h; procedure, shortened: as §1
MDA-MB-231 [3] = experiment: Downregulation of cyclin D1 protein expression in human MDA-MB-231 cells at 1 to 10 uM after 12 hrs by western blot analysis; format: functional, cell-based
Procedure, shortened: (§2)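 MDA-MB-231 cells treated for 12 h. Lysates (40 µg protein, BCA) run on 10% SDS-PAGE and transferred to nitrocellulose. Blocked in 5% milk/1% Tween 20 in TBS, probed for pSTAT3 Y705, STAT3, active caspase-3, cyclin D1 and β-actin, ECL detection.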

MDA-MB-231 [4] = experiment: Anticancer activity against human MDA-MB-231 cells assessed as cell growth inhibition, apoptosis and cellular morphological changes at 1 to 10 uM after 48 hrs by light microscopy; format: functional, cell-based
Procedure, shortened: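 Exponentially growing MDA-MB-231 cells incubated with compound for 48 h; growth, apoptosis and morphology judged under light microscopy.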

MDA-MB-231 [5] = experiment: Antitumor activity against triple-negative human MDA-MB-231 cells xenografted in nude mouse assessed as decrease in tumor volume at 10 mg/kg, ip administered daily; format: functional; settings: MDA-MB-231, ip, route intraperitoneal
Procedure, shortened: (§3)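 Female nude mice, 6 weeks old, received 2.5 × 10^6 MDA-MB-231 cells in PBS into the 3rd mammary fat pad and were randomized (5–10 per group). Dosing began at 150 mm³ tumors for ip daily 10 mg/kg, or 110 mm³ for oral gavage 100 mg/kg five days per week. Vehicle was 50% DMSO/50% PEG. Body weight and tumor volume (0.5·L·W²) measured daily.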

Mus musculus = experiment: Toxicity in nude mouse xenografted with triple-negative human MDA-MB-231 cells assessed as body weight loss at 100 mg/kg, po administered via gavage for five days per week; format: organism-based; parameters: dose 100 mg/kg, route oral; settings: in vivo; procedure, shortened: as §3
[6] = biological target: Signal transducer and activator of transcription 3 (Homo sapiens) (UniProt P40763); experiment: Inhibition of STAT3 phosphorylation at Tyr705 in human MDA-MB-231 cells at 1 to 10 uM after 12 hrs by western blot analysis; format: cell-based; procedure, shortened: as §2
MDA-MB-231 [7] = experiment: Antitumor activity against triple-negative human MDA-MB-231 cells xenografted in nude mouse assessed as decrease in tumor volume at 100 mg/kg, po administered via gavage for five days per week; format: functional; settings: MDA-MB-231, 120 h; procedure, shortened: as §3
MDA-MB-231 [8] = experiment: Induction of apoptosis in human MDA-MB-231 cells assessed as cleaved caspase-3 level at 1 to 10 uM after 12 hrs by western blot analysis; format: functional, cell-based; procedure, shortened: as §2
MDA-MB-231 [9] = experiment: Decrease in STAT3 protein expression in human MDA-MB-231 cells at 1 to 10 uM after 12 hrs by western blot analysis; format: functional, cell-based; procedure, shortened: as §2
MDA-MB-231 [10] = experiment: Inhibition of STAT3 promoter activity in human MDA-MB-231 cells at 5 uM after 24 hrs by dual luciferase reporter assay; format: functional; settings: MDA-MB-231, 24 h
Procedure, shortened: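 MDA-MB-231 cells pretreated at 5 µM for 24 h, replated in RPMI-1640 with 10% FBS, and transfected 4 h later with pSTAT3-Luc plus renilla control (95:5, 0.5 µg DNA per well). Treated again for 24 h starting 5 h after transfection. RLU = firefly/renilla luciferase relative to DMSO control. Triplicate wells, at least 3 independent experiments.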

Sequence of Signal transducer and activator of transcription 3 (Homo sapiens) (P40763 whole entry): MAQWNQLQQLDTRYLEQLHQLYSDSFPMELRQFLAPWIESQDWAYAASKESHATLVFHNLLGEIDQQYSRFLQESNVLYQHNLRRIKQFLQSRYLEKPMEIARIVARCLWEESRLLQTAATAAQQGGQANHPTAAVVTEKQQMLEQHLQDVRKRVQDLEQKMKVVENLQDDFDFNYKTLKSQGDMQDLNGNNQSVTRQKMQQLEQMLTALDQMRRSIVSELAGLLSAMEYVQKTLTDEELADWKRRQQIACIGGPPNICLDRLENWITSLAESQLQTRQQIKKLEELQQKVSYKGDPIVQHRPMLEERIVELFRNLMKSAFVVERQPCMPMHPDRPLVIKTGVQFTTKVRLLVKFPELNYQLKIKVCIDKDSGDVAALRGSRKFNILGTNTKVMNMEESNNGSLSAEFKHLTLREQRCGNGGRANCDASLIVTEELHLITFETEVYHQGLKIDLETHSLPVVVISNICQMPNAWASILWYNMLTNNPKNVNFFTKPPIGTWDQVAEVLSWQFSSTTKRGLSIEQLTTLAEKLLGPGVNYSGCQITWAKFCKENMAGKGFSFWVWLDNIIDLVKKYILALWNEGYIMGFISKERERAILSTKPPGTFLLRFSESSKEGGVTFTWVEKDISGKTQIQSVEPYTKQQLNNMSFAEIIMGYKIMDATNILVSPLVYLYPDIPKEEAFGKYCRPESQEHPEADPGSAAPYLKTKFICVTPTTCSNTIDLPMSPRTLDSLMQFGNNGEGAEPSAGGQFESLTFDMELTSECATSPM

pIC50 (MDA-MB-231 [1]) | pIC50 (ASPC1) | pIC50 (MCF7) | inhibition [6] | Structure (SMILES) | pIC50 [2] | inhibition (MDA-MB-231 [3]) | Activity (MDA-MB-231 [4]) | inhibition in vivo at 10 mg/kg (MDA-MB-231 [5]) [%] | Activity (Mus musculus) | inhibition in vivo at 100 mg/kg (MDA-MB-231 [7]) [%] | Activity (MDA-MB-231 [8]) | inhibition (MDA-MB-231 [9]) | inhibition at 5 µM (MDA-MB-231 [10]) [%]
5.54 | 5.97 | 5.39 |  | CN1CCN(CCOc2ccc(Cl)cc2C(=O)Nc2ccc3c(c2)S(=O)(=O)C=C3)CC1 | 5.52 |  |  |  |  |  |  |  | 
5.35 | 5.86 | 5.40 |  | O=C(Nc1ccc2c(c1)S(=O)(=O)C=C2)c1cc(Cl)ccc1OCCF | 5.02 |  |  |  |  |  |  |  | 
5.27 | 5.86 | 6.31 |  | O=C(Nc1ccc2c(c1)S(=O)(=O)C=C2)c1cc(Cl)ccc1OCCN1CCOCC1 | 5.16 |  |  |  |  |  |  |  | 
5.60 | 5.85 | 5.43 |  | O=C(Nc1ccc2c(c1)S(=O)(=O)C=C2)c1cc(Cl)ccc1OCCN1CCCCC1 | 5.74 |  |  |  |  |  |  |  | 
5.55 | 5.80 | 5.38 |  | O=C(Nc1ccc2c(c1)S(=O)(=O)C=C2)c1cc(Cl)ccc1OC1CCNCC1 | 5.39 |  |  |  |  |  |  |  | 
5.51 | 5.98 | 5.46 |  | NCCOc1ccc(Cl)cc1C(=O)Nc1ccc2c(c1)S(=O)(=O)C=C2 | 5.65 |  |  |  |  |  |  |  | 
5.57 | 5.98 | 5.45 |  | CN1CCC(Oc2ccc(Cl)cc2C(=O)Nc2ccc3c(c2)S(=O)(=O)C=C3)CC1 | 5.87 |  |  |  |  |  |  |  | 
5.48 | 5.99 | 5.59 |  | O=C(Nc1ccc2c(c1)S(=O)(=O)C=C2)c1cc(Cl)ccc1OCCN1CCNCC1 | 5.43 |  |  |  |  |  |  |  | 
5.15 | 5.07 | 5.22 |  | COC1CS(=O)(=O)c2cc(NC(=O)c3cc(Cl)ccc3O)ccc21 (configuration not stated) | 5.08 |  |  |  |  |  |  |  | 
5.57 | 5.94 | 5.46 |  | CN(C)CCOc1ccc(Cl)cc1C(=O)Nc1ccc2c(c1)S(=O)(=O)C=C2 | 5.47 |  |  |  |  |  |  |  | 
5.51 | 5.69 | 5.50 |  | CNCCOc1ccc(Cl)cc1C(=O)Nc1ccc2c(c1)S(=O)(=O)C=C2 | 5.51 |  |  |  |  |  |  |  | 
5.71 | 7.40 | 5.75 | Active | NCCCOc1ccc(Cl)cc1C(=O)Nc1ccc2c(c1)S(=O)(=O)C=C2 | 5.73 | Active | Active | 67 | Non-toxic | 46 | Active | Active | 51
< 5.00 |  | < 5.00 |  | O=C(Nc1ccc2c(c1)S(=O)(=O)C=C2)c1cc(Cl)ccc1OCCBr |  |  |  |  |  |  |  |  | 
5.54 | 5.88 | 5.44 | Active | O=[N+]([O-])c1ccc2c(c1)S(=O)(=O)C=C2 | 5.42 |  | Active |  |  |  |  | Active | 39
